From ChEMBL document CHEMBL1145772, “Antiinflammatory, gastrosparing, and antiplatelet properties of new NO-donor esters of aspirin” (J Med Chem, 2003)

Legend:
Homo sapiens [1] = species: Homo sapiens; assay: Inhibition of collagen-induced human platelet rich plasma aggregation at 50 uM concentration; type: functional
In short: (§1)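 Human platelet-rich plasma is prepared from citrated venous blood of drug-free healthy volunteers (at least 2 weeks) by spinning at 200g for 20 min. Compound is added 10 min before the agonist, either ADP or collagen at […]. Light-transmission aggregation is recorded under stirring at 1000 rpm, 37 °C, for 5 min. Inhibition is expressed relative to vehicle (<0.5% DMSO) controls. The top concentration is 50 µM. pIC50 is fitted by nonlinear regression when inhibition exceeds 50%.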

[2] = Percent unaltered compound in human serum after 1 hr of incubation; type: ADME; settings: read-out: Unaltered compound
In short: (§2)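 Compound is incubated in human serum at 37 °C for 1 min or 1 h. Samples are then deproteinized with acetonitrile containing 0.1% TFA and centrifuged at 9600g for 10 min. The remaining intact compound is quantified by reversed-phase HPLC on an RP-18 column at 40 °C, using a 25–80% acetonitrile/0.1% TFA gradient, with UV detection at 224 nm.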

[3] = Percent unaltered compound in human serum after 1 min of incubation; type: ADME; settings: read-out: Unaltered compound; in short: as §2
Homo sapiens [4] = species: Homo sapiens; assay: Inhibition of ADP-induced human platelet rich plasma aggregation at 50 uM concentration; type: functional; in short: as §1
Homo sapiens [5] = species: Homo sapiens; assay: Inhibition of collagen-induced human platelet rich plasma aggregation at 50 uM concentration in presence of 40 uM HbO2; type: functional
In short: (§3)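 Aggregation of human PRP is triggered by ADP or by collagen at […], and read by light transmission (stirring, 37 °C, 5 min). Compound is given 10 min before the agonist. The NO scavenger oxyhaemoglobin or the sGC inhibitor ODQ (100 µM) is included to probe NO/sGC involvement. The value is % inhibition versus vehicle control at the top tested concentration of 50 µM.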

Homo sapiens [6] = species: Homo sapiens; assay: Inhibition of collagen-induced human platelet rich plasma aggregation at 50 uM concentration in presence of 100 uM ODQ; type: functional; in short: as §3
Homo sapiens [7] = species: Homo sapiens; assay: Inhibition of ADP-induced human platelet rich plasma aggregation at 50 uM concentration in presence of 100 uM ODQ; type: functional; in short: as §3
Homo sapiens [8] = species: Homo sapiens; assay: Inhibition of ADP-induced human platelet rich plasma aggregation at 50 uM concentration in presence of 40 uM HbO2; type: functional; in short: as §3
[9] = NO release in the presence of 1:5 molar excess of L-cysteine, value expressed as % mol/mol of NO2-
In short: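 Compound is dissolved in pH 7.4 buffered water/methanol and incubated for 1 h at 37 °C with a 1:5 molar excess of L-cysteine (5 × 10^-4 M). Griess reagent is added, and absorbance at 540 nm is read after 10 min at room temperature. Nitrite is reported as % mol/mol, mean ± SEM.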

Homo sapiens [10] = species: Homo sapiens; assay: Inhibition of collagen-induced human platelet rich plasma aggregation; type: functional; in short: as §1

| Structure (SMILES) | remaining at 1 h [2] [%] | remaining at 1 min [3] [%] | NO release [9] | inhibition at 50 µM (Homo sapiens [1]) [%] | inhibition at 50 µM (Homo sapiens [4]) [%] | Inhibition (Homo sapiens [5]) [%] | Inhibition (Homo sapiens [6]) [%] | Inhibition (Homo sapiens [7]) [%] | Inhibition (Homo sapiens [8]) [%] | Inhibition (Homo sapiens [10]) [%] |
| --- | --- | --- | --- | --- | --- | --- | --- | --- | --- | --- |
| CC(=O)Oc1ccccc1C(=O)OCc1nonc1C(N)=O | 0 | 0 | – | 16.7 | 7.6 | – | – | – | – | – |
| CC(=O)Oc1ccccc1C(=O)OCCCOc1nonc1-c1ccccc1 | 3.9 | 39.3 | – | 0.7 | 16.9 | – | – | – | – | – |
| CC(=O)Oc1ccccc1C(=O)OCc1no[n+]([O-])c1C(N)=O | 0 | 0 | 3.8 | – | – | 14.4 | 18.5 | 22.6 | 28.6 | – |
| CC(=O)Oc1ccccc1C(=O)OCCCOc1no[n+]([O-])c1S(=O)(=O)c1ccccc1 | 9.3 | 43.7 | 37.1 | – | – | – | – | – | – | – |
| CC(=O)Oc1ccccc1C(=O)OCCCOc1no[n+]([O-])c1-c1ccccc1 | 3.8 | 38.8 | 0.35 | – | – | – | – | – | – | – |
| CC(=O)Oc1ccccc1C(=O)OCCCOc1nonc1S(=O)(=O)c1ccccc1 | 8.1 | 47.6 | – | 14.8 | 3.3 | – | – | – | – | – |
| CC(=O)Oc1ccccc1C(=O)OCc1no[n+]([O-])c1C#N | 0 | 0 | 32.3 | – | – | – | – | – | – | – |

Second part, led by results:

| remaining at 1 h [2] [%] | remaining at 1 min [3] [%] | NO release [9] | Structure (SMILES) | inhibition at 50 µM (Homo sapiens [1]) [%] | inhibition at 50 µM (Homo sapiens [4]) [%] | Inhibition (Homo sapiens [5]) [%] | Inhibition (Homo sapiens [6]) [%] | Inhibition (Homo sapiens [7]) [%] | Inhibition (Homo sapiens [8]) [%] | Inhibition (Homo sapiens [10]) [%] |
| --- | --- | --- | --- | --- | --- | --- | --- | --- | --- | --- |
| 0 | 0 | – | CCCOC(=O)c1ccccc1OC(C)=O | 14.4 | 18.1 | – | – | – | – | – |
| 0 | 0 | – | CC(=O)Oc1ccccc1C(=O)OCc1nonc1C | 1.5 | 23.2 | – | – | – | – | – |
| 0 | 0 | 0.18 | CC(=O)Oc1ccccc1C(=O)OCCCO[N+](=O)[O-] | 12.3 | 18.3 | – | – | – | – | – |
| 0 | 0 | – | CC(=O)Oc1ccccc1C(=O)OCc1nonc1C#N | 27.9 | 14.8 | – | – | – | – | – |
| 0 | 2.5 | 0 | CC(=O)Oc1ccccc1C(=O)OCc1no[n+]([O-])c1C | – | 17.8 | – | – | – | – | 18.6 |
